# Experimental data: ChEMBL document CHEMBL4145462, “Nitrogen-containing ecdysteroid derivatives vs. multi-drug resistance in cancer: Preparation and antitumor activity of oximes, oxime ethers and a lactam” (Eur J Med Chem, 2018)
# What was measured:
# [1] = Cytotoxicity against mouse L5178 cells expressing human ABCB1 after 48 hrs by MTT assay; type: functional, cell-based; conditions: L5178, 48 h
# Procedure, shortened: (§1)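 Parental mouse lymphoma L5178 and the MDR line made by pHa MDR1/A retrovirus transfection, selected with 60 µg/L colchicine. Grown in McCoy's 5A with horse serum at 37°C, 5% CO2. 5 x 10^4 cells/well, serial compound dilutions, 48 h. MTT added to 0.5 mg/mL final for 4 h, then 10% SDS in 0.01 M HCl overnight, OD read at 540 and 630 nm. IC50 taken as median cytotoxic activity (Dm) from control lanes of checkerboard plates, n=2.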
# [2] = Synergistic cytotoxicity against mouse L5178 cells expressing human ABCB1 assessed as combination index at ED50 using 30:1 test compound to doxorubicin ratio after 48 hrs by MTT-based checkerboard microplate method; type: functional
# Procedure, shortened: (§2)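 Checkerboard microplate combinations of compound with doxorubicin at constant molar ratios. 5 × 10^4 cells/well in McCoy's 5A, 48 h at 37°C, 5% CO2. MTT added to 0.5 mg/mL final for 4 h, SDS/HCl overnight, OD read at 540 and 630 nm. Combination indices derived per ratio for 50%, 75% and 90% growth inhibition by median-effect analysis.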
# [3] = Synergistic cytotoxicity against mouse L5178 cells assessed as combination index at ED50 using 600:1 test compound to doxorubicin ratio after 48 hrs by MTT-based checkerboard microplate method; type: functional; procedure, shortened: as §2
# [4] = Synergistic cytotoxicity against mouse L5178 cells assessed as combination index at ED75 using 300:1 test compound to doxorubicin ratio after 48 hrs by MTT-based checkerboard microplate method; type: functional; procedure, shortened: as §2
# [5] = Synergistic cytotoxicity against mouse L5178 cells assessed as combination index at ED90 using 150:1 test compound to doxorubicin ratio after 48 hrs by MTT-based checkerboard microplate method; type: functional; procedure, shortened: as §2
# [6] = Synergistic cytotoxicity against mouse L5178 cells expressing human ABCB1 assessed as combination index at ED75 using 60:1 test compound to doxorubicin ratio after 48 hrs by MTT-based checkerboard microplate method; type: functional; procedure, shortened: as §2
# [7] = Synergistic cytotoxicity against mouse L5178 cells assessed as combination index at ED75 using 150:1 test compound to doxorubicin ratio after 48 hrs by MTT-based checkerboard microplate method; type: functional; procedure, shortened: as §2
# [8] = system: SiHa; assay: Antiproliferative activity against human SiHa cells after 72 hrs by MTT assay; type: functional, cell-based
# Procedure, shortened: (§3)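 Cells grown in MEM with 10% FCS, 1% non-essential amino acids and 1% penicillin-streptomycin. Seeded at 5000 cells/well, exposed to 0.1–30.0 µM compound for 72 h. MTT (5 mg/ml solution) was then added for 4 h, formazan dissolved in DMSO, and absorbance read at 545 nm. Cisplatin served as positive control. IC50 came from sigmoidal dose–response fits (log inhibitor vs normalized response, variable slope).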
# [9] = Synergistic cytotoxicity against mouse L5178 cells assessed as combination index at ED50 using 300:1 test compound to doxorubicin ratio after 48 hrs by MTT-based checkerboard microplate method; type: functional; procedure, shortened: as §2
# [10] = Synergistic cytotoxicity against mouse L5178 cells assessed as combination index at ED90 using 300:1 test compound to doxorubicin ratio after 48 hrs by MTT-based checkerboard microplate method; type: functional; procedure, shortened: as §2
# [11] = Synergistic cytotoxicity against mouse L5178 cells assessed as combination index at ED50 using 37.5:1 test compound to doxorubicin ratio after 48 hrs by MTT-based checkerboard microplate method; type: functional; procedure, shortened: as §2
# [12] = Synergistic cytotoxicity against mouse L5178 cells assessed as combination index at ED50 using 150:1 test compound to doxorubicin ratio after 48 hrs by MTT-based checkerboard microplate method; type: functional; procedure, shortened: as §2
# [13] = Synergistic cytotoxicity against mouse L5178 cells expressing human ABCB1 assessed as combination index at ED90 using 60:1 test compound to doxorubicin ratio after 48 hrs by MTT-based checkerboard microplate method; type: functional; procedure, shortened: as §2
# [14] = Synergistic cytotoxicity against mouse L5178 cells assessed as combination index at ED90 using 600:1 test compound to doxorubicin ratio after 48 hrs by MTT-based checkerboard microplate method; type: functional; procedure, shortened: as §2
# [15] = Synergistic cytotoxicity against mouse L5178 cells expressing human ABCB1 assessed as combination index at ED50 using 7.5:1 test compound to doxorubicin ratio after 48 hrs by MTT-based checkerboard microplate method; type: functional; procedure, shortened: as §2
# [16] = Synergistic cytotoxicity against mouse L5178 cells expressing human ABCB1 assessed as combination index at ED90 using 15:1 test compound to doxorubicin ratio after 48 hrs by MTT-based checkerboard microplate method; type: functional; procedure, shortened: as §2
# [17] = Synergistic cytotoxicity against mouse L5178 cells expressing human ABCB1 assessed as combination index at ED75 using 7.5:1 test compound to doxorubicin ratio after 48 hrs by MTT-based checkerboard microplate method; type: functional; procedure, shortened: as §2
# [18] = Synergistic cytotoxicity against mouse L5178 cells assessed as combination index at ED75 using 37.5:1 test compound to doxorubicin ratio after 48 hrs by MTT-based checkerboard microplate method; type: functional; procedure, shortened: as §2
# [19] = Synergistic cytotoxicity against mouse L5178 cells assessed as combination index at ED90 using 37.5:1 test compound to doxorubicin ratio after 48 hrs by MTT-based checkerboard microplate method; type: functional; procedure, shortened: as §2
# [20] = Synergistic cytotoxicity against mouse L5178 cells expressing human ABCB1 assessed as combination index at ED75 using 30:1 test compound to doxorubicin ratio after 48 hrs by MTT-based checkerboard microplate method; type: functional; procedure, shortened: as §2
# [21] = Synergistic cytotoxicity against mouse L5178 cells expressing human ABCB1 assessed as combination index at ED90 using 30:1 test compound to doxorubicin ratio after 48 hrs by MTT-based checkerboard microplate method; type: functional; procedure, shortened: as §2
# [22] = Synergistic cytotoxicity against mouse L5178 cells expressing human ABCB1 assessed as combination index at ED75 using 15:1 test compound to doxorubicin ratio after 48 hrs by MTT-based checkerboard microplate method; type: functional; procedure, shortened: as §2
# [23] = Synergistic cytotoxicity against mouse L5178 cells assessed as combination index at ED50 using 75:1 test compound to doxorubicin ratio after 48 hrs by MTT-based checkerboard microplate method; type: functional; procedure, shortened: as §2
# [24] = system: MDA-MB-231; assay: Antiproliferative activity against human MDA-MB-231 cells after 72 hrs by MTT assay; type: functional, cell-based; conditions: MDA-MB-231, 72 h; procedure, shortened: as §3
# [25] = Synergistic cytotoxicity against mouse L5178 cells assessed as combination index at ED75 using 600:1 test compound to doxorubicin ratio after 48 hrs by MTT-based checkerboard microplate method; type: functional; procedure, shortened: as §2
# [26] = Synergistic cytotoxicity against mouse L5178 cells expressing human ABCB1 assessed as combination index at ED90 using 7.5:1 test compound to doxorubicin ratio after 48 hrs by MTT-based checkerboard microplate method; type: functional; procedure, shortened: as §2
# [27] = target: T1, ABCB1 (P-glycoprotein) (Homo sapiens, UniProt P08183); assay: Inhibition of human ABCB1 expressed in mouse L5178 cells assessed as increase in rhodamine-123 accumulation at 20 uM after 10 mins by flow cytometric analysis relative to control; type: cell-based; conditions: mouse L5178 cells expressing human ABCB1, probe rhodamine-123
# T1 sequence (P08183 whole entry): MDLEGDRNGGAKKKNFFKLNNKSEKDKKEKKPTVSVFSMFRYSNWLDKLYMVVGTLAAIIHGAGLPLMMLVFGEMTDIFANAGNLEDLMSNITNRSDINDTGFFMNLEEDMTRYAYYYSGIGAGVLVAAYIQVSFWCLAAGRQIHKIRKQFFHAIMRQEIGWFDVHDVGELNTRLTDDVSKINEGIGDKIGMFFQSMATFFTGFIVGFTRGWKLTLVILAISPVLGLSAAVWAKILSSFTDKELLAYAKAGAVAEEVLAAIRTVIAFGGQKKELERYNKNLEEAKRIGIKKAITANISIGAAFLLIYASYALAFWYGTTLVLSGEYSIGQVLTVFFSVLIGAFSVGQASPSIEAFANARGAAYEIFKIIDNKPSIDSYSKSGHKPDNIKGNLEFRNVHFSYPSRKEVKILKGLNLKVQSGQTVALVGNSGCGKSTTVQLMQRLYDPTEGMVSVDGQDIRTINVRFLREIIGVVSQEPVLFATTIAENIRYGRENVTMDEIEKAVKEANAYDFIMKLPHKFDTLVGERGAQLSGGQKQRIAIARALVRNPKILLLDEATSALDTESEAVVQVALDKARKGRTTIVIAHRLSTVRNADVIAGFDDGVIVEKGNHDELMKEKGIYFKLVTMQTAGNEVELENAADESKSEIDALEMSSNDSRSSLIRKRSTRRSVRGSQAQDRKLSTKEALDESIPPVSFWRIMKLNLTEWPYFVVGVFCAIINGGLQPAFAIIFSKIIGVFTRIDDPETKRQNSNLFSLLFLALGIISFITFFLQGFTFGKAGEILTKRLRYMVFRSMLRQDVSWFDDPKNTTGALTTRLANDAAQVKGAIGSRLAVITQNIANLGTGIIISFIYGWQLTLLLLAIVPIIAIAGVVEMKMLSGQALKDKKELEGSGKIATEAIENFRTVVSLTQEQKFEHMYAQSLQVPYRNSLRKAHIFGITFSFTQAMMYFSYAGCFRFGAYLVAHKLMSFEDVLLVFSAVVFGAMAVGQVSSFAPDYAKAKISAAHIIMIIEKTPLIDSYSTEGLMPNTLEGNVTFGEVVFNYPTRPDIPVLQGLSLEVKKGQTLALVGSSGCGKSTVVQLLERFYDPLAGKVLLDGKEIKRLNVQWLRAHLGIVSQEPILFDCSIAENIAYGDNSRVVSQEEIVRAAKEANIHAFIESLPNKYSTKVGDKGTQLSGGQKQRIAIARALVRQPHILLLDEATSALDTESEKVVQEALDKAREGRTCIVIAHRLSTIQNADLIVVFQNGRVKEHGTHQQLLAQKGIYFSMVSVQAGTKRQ
# Procedure, shortened: (§4)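 Cells at 2 × 10^6/mL were preincubated 10 min with compound. Rhodamine 123 then added to 5.2 µM final, 20 min at 37 °C. Cells washed twice in PBS, resuspended and read by flow cytometry. Percent inhibition was scaled between MDR-cell accumulation (0%) and parental L5178 accumulation (100%). Controls: 100 nM tariquidar (positive) and 2% DMSO (negative).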
# [28] = system: HeLa; assay: Antiproliferative activity against human HeLa cells after 72 hrs by MTT assay; type: functional, cell-based; procedure, shortened: as §3
# [29] = Synergistic cytotoxicity against mouse L5178 cells assessed as combination index at ED75 using 75:1 test compound to doxorubicin ratio after 48 hrs by MTT-based checkerboard microplate method; type: functional; procedure, shortened: as §2
# [30] = target: T1, ABCB1 (P-glycoprotein); assay: Inhibition of human ABCB1 expressed in mouse L5178 cells assessed as increase in rhodamine-123 accumulation at 2 uM after 10 mins by flow cytometric analysis relative to control; type: cell-based; conditions: mouse L5178 cells expressing human ABCB1, probe rhodamine-123; procedure, shortened: as §4
# [31] = Synergistic cytotoxicity against mouse L5178 cells expressing human ABCB1 assessed as combination index at ED50 using 60:1 test compound to doxorubicin ratio after 48 hrs by MTT-based checkerboard microplate method; type: functional; procedure, shortened: as §2
# [32] = system: MCF7; assay: Antiproliferative activity against human MCF7 cells after 72 hrs by MTT assay; type: functional, cell-based; conditions: MCF7, 72 h; procedure, shortened: as §3
# [33] = Synergistic cytotoxicity against mouse L5178 cells assessed as combination index at ED90 using 75:1 test compound to doxorubicin ratio after 48 hrs by MTT-based checkerboard microplate method; type: functional; procedure, shortened: as §2
# [34] = Cytotoxicity against mouse L5178 cells after 48 hrs by MTT assay; type: functional, cell-based; conditions: L5178, 48 h; procedure, shortened: as §1
# [35] = Synergistic cytotoxicity against mouse L5178 cells expressing human ABCB1 assessed as combination index at ED50 using 15:1 test compound to doxorubicin ratio after 48 hrs by MTT-based checkerboard microplate method; type: functional; procedure, shortened: as §2
Structure (SMILES),IC50 [1] [µM],CI [2],CI [3],CI [4],CI [5],CI [6],CI [7],IC50 [8] [µM],CI [9],CI [10],CI [11],CI [12],CI [13],CI [14],CI [15],CI [16],CI [17],CI [18],CI [19],CI [20],other results
CCO/N=C1\C=C2[C@H](CC[C@]3(C)[C@@H]([C@@]4(C)OC(C)(C)O[C@@H]4CCC(C)(C)O)CC[C@@]23O)[C@@]2(C)C[C@@H]3OC(C)(C)O[C@@H]3C[C@@H]12,47,0.2,1.02,1.08,1.1,0.35,0.8,> 30,1.09,1.06,0.55,0.17,0.41,0.89,0.18,0.15,0.14,0.58,0.6,0.23,"CI [21]: 0.26; CI [22]: 0.16; CI [23]: 0.59; IC50 [24]: > 30 µM; CI [25]: 0.95; CI [26]: 0.12; inhibition at 10 min, 20 µM [27]: 78.8%; IC50 [28]: > 30 µM; CI [29]: 0.7; inhibition at 10 min, 2 µM [30]: 17.5%; CI [31]: 0.31; IC50 [32]: 22.6 µM; CI [33]: 0.84; IC50 [34]: 35 µM; CI [35]: 0.57"
CC(C)(O)CC[C@H]1OC(C)(C)O[C@]1(C)[C@H]1CC=C2C3=CC(=O)N[C@@H]4C[C@H]5OC(C)(C)O[C@H]5C[C@]4(C)[C@H]3CC[C@@]21C,72.4,0.18,0.58,0.46,0.46,0.17,0.42,> 30,0.43,0.5,0.57,0.4,0.15,0.67,0.24,0.09,0.15,0.51,0.46,0.13,"CI [21]: 0.11; CI [22]: 0.12; CI [23]: 0.62; IC50 [24]: > 30 µM; CI [25]: 0.63; CI [26]: 0.1; inhibition at 10 min, 20 µM [27]: 4.27%; IC50 [28]: > 30 µM; CI [29]: 0.52; inhibition at 10 min, 2 µM [30]: 1.16%; CI [31]: 0.2; IC50 [32]: > 30 µM; CI [33]: 0.43; IC50 [34]: 63.4 µM; CI [35]: 0.2"
CC(C)(O)CC[C@H]1OC(C)(C)O[C@]1(C)[C@H]1CC[C@@]2(O)C3=C/C(=N\OC(C)(C)C)[C@@H]4C[C@H]5OC(C)(C)O[C@H]5C[C@]4(C)[C@H]3CC[C@]12C,29.1,0.27,1,0.98,1.26,0.44,0.91,16.1,0.91,1.06,0.58,0.24,0.53,1.7,0.3,0.25,0.2,0.63,0.7,0.29,"CI [21]: 0.36; CI [22]: 0.23; CI [23]: 0.56; IC50 [24]: 12.4 µM; CI [25]: 1.3; CI [26]: 0.17; inhibition at 10 min, 20 µM [27]: 112%; IC50 [28]: 8.43 µM; CI [29]: 0.67; inhibition at 10 min, 2 µM [30]: 38.8%; CI [31]: 0.38; IC50 [32]: 11.1 µM; CI [33]: 0.8; IC50 [34]: 28.1 µM; CI [35]: 0.66"
